D1 mod: allosteric modulators of human D1 dopamine receptor. HEK293 D1, CRE-luciferase, dopamine EC30 potentiation; actives deviate in either direction. B-score at 10 µM. 58,000 compounds, 5.9% hits;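 active = luminescence count or its row- and column-corrected plate score outside the 99.7% band of the plate's sample wells, on either side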
DAT uptake mod: human DAT dopamine uptake with cocaine, either direction. 110,000 compounds, 1.3% hits. Q01959. AID 449768. LLC-PK1 hDAT cells, [14C]-dopamine uptake with cocaine IC80; actives deviate in either direction. B-score at 10 µM;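 active = Z score or B-score, a plate-position-corrected score, falls beyond the plate's 99.7% confidence bounds, in either direction; inactive = both scores lie inside the 99.7% bounds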;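 note: scored against the spread of the other compound wells on the same plate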
M1 ag: activates the M1 muscarinic receptor; CHO-M1 cells, Fluo-4 calcium fluorescence, agonist mode; hits give high values; B-score at 10 µM; 64,000 compounds, 3% hits;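 active = fluorescence rise, raw or as B-score row- and column-corrected plate score, outside the 99.7% band of its plate's samples, either direction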
BAP1 inh: blocks human BAP1 ubiquitin-AMC hydrolysis. Q92560. recombinant BAP1, Ub-AMC hydrolysis fluorescence kinetic; hits give low values. AID 436. 72,000 compounds, 0.48% hits. calls only at 20 µM;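 active = activity remaining at or below 50% of control, provided the compound also passes the data quality filters; inactive = the rest, including low values that fail the filters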;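 note: 100% = DMSO wells rate and 0% = substrate alone blank rate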
HEK293 NFkB inh: inhibitors of the PMA/ionomycin-induced NF-kB reporter in HEK293 cells; HEK-293 NF-kB luciferase reporter, luminescence; inhibition, % at 3 µM; AID 465; 62,000 compounds, 0.21% hits;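 active = inhibition above the mean of all tested compounds plus 3 SD, cut at about 40% in these data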;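 note: 0% = stimulated DMSO wells and 100% = 10 µM reference inhibitor 5653914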
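System – HEK-293 cells with stable firefly luciferase reporter driven by four HIV NF-kB elements · Doses – one dose, 3 µM · Schedule – 1 h compound pre-incubation, 16 h PMA/ionomycin at 37 °C · Technique – luminescence from luciferase substrate reagent · Measure – percent inhibition normalized per plate to DMSO and reference-inhibitor controls · Replicates – tested once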
M1 antagonist: antagonists of rat M1 muscarinic receptor. P08482. CHO-M1 cells, Fluo-4 calcium, ACh EC80 antagonist mode; hits give low values. B-score at 10 µM. 64,000 compounds, 3.4% hits;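 active = calcium fluorescence response, raw or row-and-column corrected B-score, differing from the plate sample mean either way at a set confidence level, mostly lower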
BAP1 inh conf: BAP1 (human) enzyme inhibition, confirmed. % of control activity, % at 20 µM. purified BAP1, Ub-ethyl ester hydrolysis, HPLC; hits give low values. AID 753. shares compounds with BAP1 inh. 310 compounds, 8% hits;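 active = percent of control activity at or below 60%; inconclusive = HPLC trace unusable from injection failure or solvent front hiding peaks; inactive = the rest, plus ubiquitin peak ratio over a set limit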
M1 agonist conf: rat M1 muscarinic agonism, confirmation. AID 1488. 1,700 compounds, 19% hits. fluorescence change (max-min) at 10 µM. CHO-M1 cells, Fluo-4 calcium fluorescence, agonist mode; actives lie on both sides. shares compounds with M1 ag;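 active = fluorescence change differs from the solvent-only DMSO control mean at a set confidence level in both duplicate runs; inconclusive = differs from solvent-only control mean in just one of two runs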;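 note: an EC20 dose of acetylcholine follows compound addition during the same imaging run; raw fluorescence intensity difference in instrument units with no normalization to controls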
M4 ag counter: rat M4 muscarinic agonism, M1 counter-screen; shares compounds with M1 ag; fluorescence change (max-min) at 10 µM; CHO M4/Gqi5 cells, Fluo-4 calcium fluorescence, agonist mode; actives lie on both sides; 1,700 compounds, 9% hits;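 active = fluorescence change differing from the plate's solvent-only control wells at 99.7% confidence in both duplicates, whether higher or lower; inconclusive = differs from solvent controls in only one of two duplicates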
Target sequence (P08485 whole entry, looked up): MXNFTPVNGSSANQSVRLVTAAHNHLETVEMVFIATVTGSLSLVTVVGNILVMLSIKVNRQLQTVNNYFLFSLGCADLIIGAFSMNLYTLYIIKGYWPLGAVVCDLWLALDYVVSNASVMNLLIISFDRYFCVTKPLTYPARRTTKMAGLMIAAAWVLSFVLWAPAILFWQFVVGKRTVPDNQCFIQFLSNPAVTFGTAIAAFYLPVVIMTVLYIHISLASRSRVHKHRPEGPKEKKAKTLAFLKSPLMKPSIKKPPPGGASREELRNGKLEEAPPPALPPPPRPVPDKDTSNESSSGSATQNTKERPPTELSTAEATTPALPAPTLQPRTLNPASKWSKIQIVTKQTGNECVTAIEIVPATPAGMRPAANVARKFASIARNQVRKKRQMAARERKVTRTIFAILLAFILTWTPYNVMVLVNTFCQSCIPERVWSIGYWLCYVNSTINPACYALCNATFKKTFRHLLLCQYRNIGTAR
M1 antag confirm: confirmation of rat M1 muscarinic receptor antagonists. CHO-M1 cells, Fluo-4 calcium, ACh EC80 antagonism; hits give low values. AID 677. shares compounds with M1 antagonist. calcium response (max-min fluorescence) at 10 µM. 1,700 compounds, 43% hits;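 active = calcium response below the same-plate mean of wells given acetylcholine alone at its 80%-effect dose, minus 3 SD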;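 note: raw fluorescence intensity difference in arbitrary instrument units and not normalized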
mGluR4 antag: acts on human mGluR4 in M1 antagonist selectivity test; shares compounds with M1 antagonist; 1,700 compounds, 0.9% hits; fluorescence response (max-min) at 10 µM; CHO-mGluR4 calcium flux, Fluo-4 fluorescence, glutamate EC80; hits give low values;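 active = fluorescence response below the plate's average for near-maximal glutamate wells, less 3 SD of those wells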;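 note: raw unnormalized fluorescence span taken in the window right after glutamate addition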
Starred values were filed as active, the others as inactive; i = inactive; u = inconclusive; x = not tested or not shown; + = active, no number. Sampled rows, rich in hits. Any-hit rate of the full collection: about 7.2%.

SMILES | D1 mod | DAT uptake mod | M1 ag | BAP1 inh | HEK293 NFkB inh | M1 antagonist | BAP1 inh conf | others
O=C(Nc1nccs1)c1ccc2c(c1)C(=O)N(c1ccc(Sc3ccc([N+](=O)[O-])cc3)cc1)C2=O | x | x | x | i | x | x | x
Cc1cc(OCC(=O)Nc2ccccc2)ccc1Br | x | x | x | i | x | x | x
O=C(Cn1cnc2sc(-c3ccccc3)cc2c1=O)N1CCOCC1 | -0.05 | -0.5 | -0.67 | x | 2 | -0.31 | x
N#Cc1c(NC(=O)COC(=O)C2CC3C=CC2C3)oc(-c2ccccc2)c1-c1ccccc1 (stereo not given) | -0.23 | -1.8 | -0.039 | + | 13 | 0.00058 | 42*
COc1ccc(C2C=C(Nc3ccc(C)cc3)C(=O)N2c2ccc(C)cc2)c(OC)c1 (stereo not given) | x | x | x | i | x | x | x
Cc1cc(NS(=O)(=O)c2ccc(NC(=O)c3cnc4scc(C)n4c3=O)cc2)nc(C)n1 | x | 0.46 | 0.61 | + | 15 | 1 | 92
Cc1ccc(O)c(N=CC2=C(O)c3ccccc3C2=O)c1 | 0.55 | -0.32 | -0.93 | + | 0 | -0.34 | 117
Cc1ccc2c(c1)c1c(n2CC(O)Cn2nc(C)c(Br)c2C)C(=O)CCC1 (stereo not given) | 0.46 | 0.22 | 0.74 | + | 14 | 0.035 | 91
Cc1nc(Nc2cccc(C(F)(F)F)c2)nc2c1C(=O)CC(C)C2 (stereo not given) | 0.32 | -0.17 | 0.54 | + | 2 | 0.64 | 116
CCCn1c2c(c(O)c(C(=O)Nc3nccs3)c1=O)CCCC2 | x | -1.1 | 0.48 | i | 3 | -0.0012 | x
CN(C)c1ccc(NC(=O)CN2CCN(S(=O)(=O)c3cc(Cl)ccc3Cl)CC2)cc1 | -0.69 | 0.085 | -0.52 | i | -10 | -0.8 | x
CC(=O)N1CCN(c2ccccc2NC(=O)COc2cc(C)ccc2C(C)C)CC1 | -5.3* | -0.39 | 4.3* | + | 14 | -0.87 | u | M1 agonist conf=-26*;M4 ag counter=-56
COc1cccc(NC(=O)c2ccccc2-c2nc(-c3ccc(Cl)cc3)no2)c1 | -0.29 | 0.0012 | -0.71 | + | -4 | -0.81 | u
COc1ccc(S(=O)(=O)Nc2ccccc2C(=O)NCc2ccco2)cc1 | 0.037 | -0.074 | 3.9* | + | 11 | -0.13 | 103 | M1 agonist conf=-2.3;M4 ag counter=-25
COC(=O)c1ccc(NC(=O)CSc2nnc(COc3ccc4c(c3)CCCC4)o2)cc1 | 0.22 | 0.83 | 0.11 | + | 8 | 0.4 | 82
CCOC(=O)c1c(NC(=O)c2ccc(-n3cnnn3)cc2)sc2c1CCCC2 | 1 | x | x | + | 16 | x | 121
CCN(CC)S(=O)(=O)c1ccc(C(=O)Nc2nc3ccc4sc(C)nc4c3s2)cc1 | x | x | x | i | x | x | x
CCSc1nc(N)c2c3c(sc2n1)CN(C)CC3 | x | 0.74 | -0.94 | x | 0 | -2.2 | x
COc1ccc(C(=O)Nc2cccc(-c3nc4ncccc4o3)c2C)cc1Cl | x | x | x | i | x | x | x
CCOc1cc(S(=O)(=O)N2CCC(Cc3ccccc3)CC2)c(OCC)cc1-n1cnnn1 | -0.74 | -0.46 | -0.43 | + | 8 | -0.11 | 89
C=CCn1c(CCNC(=O)c2ccccc2F)nnc1SCC(=O)Nc1nc(C)cs1 | -0.6 | 0.16 | 0.53 | + | 4 | -0.6 | 113
CCOC(=O)c1sc(=NC(=O)c2ccc(OC)c(OC)c2)n(C)c1C | -0.052 | 0.52 | 0.028 | + | 2 | -0.39 | u
C=C(C)COc1ccc(-c2[nH]ncc2-c2ccccc2)c(O)c1 | x | 0.84 | x | x | x | x | x
CC1=C(C(=O)OCC2CCCO2)C(c2cccs2)C2=C(CC(C)(C)CC2=O)N1 (stereo not given) | x | x | x | i | x | x | x
Cc1sc(NC(=O)CSc2nnc3scc(-c4ccccc4)n23)c(C#N)c1C | -0.58 | -0.72 | 0.023 | i | 3 | -0.23 | x
SMILES | D1 mod | DAT uptake mod | M1 ag | BAP1 inh | HEK293 NFkB inh | M1 antagonist | BAP1 inh conf | others
N=c1oc2ccccc2cc1C(N)=S | x | x | x | i | x | x | x
Cc1ccc2c(SCC(=O)NCc3ccco3)nc(-c3ccc(F)cc3)nc2c1 | -0.76 | 0.35 | -0.1 | + | 22 | -1.6 | 61
COC(=O)C1=C(C(=O)OC)[C@@H]2N(C)c3ccc(OC)cc3[C@@]23C[C@@H](C(=O)OC)N(C(=O)c2ccc(Br)cc2)C3=N1 | x | -0.026 | x | x | x | x | x
COc1ccc(-c2cc(C(F)(F)F)n3nc(C(=O)NCc4ccco4)cc3n2)cc1 | 0.055 | 1 | -0.82 | + | 17 | -0.083 | 111
Cc1ccc(NC(=O)c2ccc(N(Cc3ccccc3)S(C)(=O)=O)cc2)c(C)c1 | x | x | x | i | x | x | x
COc1ccccc1N1CCN(C(=O)CSc2nc(-c3ccco3)cc(C(F)(F)F)n2)CC1 | -0.95 | 0.94 | 7.5* | + | 2 | -0.19 | 109 | M1 agonist conf=-9.7;M4 ag counter=-11
Cc1oc(C(C)(C)C)cc1C(=O)NCCNc1c(Cl)cccc1[N+](=O)[O-] | x | x | x | i | x | x | x
O=C(Nc1nc(-c2cccs2)cs1)c1ccc(S(=O)(=O)N2CCCCC2)cc1 | -0.9 | 2.5 | 0.1 | + | 11 | -0.56 | 89
Cc1ccc(NC(=O)c2ccc(-c3nn(C)c(=O)c4ccccc34)cc2)cc1 | x | 0.84 | x | x | x | x | x
COc1ccc2c(C=Nc3c(C)n(C)n(-c4ccccc4)c3=O)c(O)n(Cc3ccco3)c(=O)c2c1 | 0.83 | 4.2* | 9.5* | + | 8 | -2.2* | 101 | M1 agonist conf=11;M4 ag counter=-8.7
Cc1ccccc1C(=O)Nc1sc2c(c1C(=O)N1CCC(C)CC1)CCC2 | x | x | x | i | x | x | x
COCc1cc(C)nc(SCC(=O)Nc2ccc3c(c2)OCO3)c1C#N | 0.84 | -0.078 | -0.62 | i | 2 | 0.2 | x
COc1ccc(-c2cc(C(=O)N3CCCc4ccccc43)no2)cc1OC | 1.4 | -0.3 | 0.33 | i | 4 | -0.6 | x
O=C1Nc2ccccc2C1=NC1CCS(=O)(=O)C1 (stereo not given) | x | x | x | i | x | x | x
COc1ccc(OCc2nnc3n2N=C(c2ccc(C)cc2)CS3)cc1 | 1.5 | 0.27 | 0.42 | i | 17 | -0.18 | x
Clc1ccc(C2Nc3ccccc3-n3cccc32)cc1 (stereo not given) | 2.1 | -1.8 | -1.5 | + | 4 | -0.0064 | 93
CCCn1c2c(c(O)c(C(=O)Nc3ncccc3C)c1=O)CCCC2 | x | 1.2 | -1.1 | + | 22 | -2.3* | 97 | M1 antag confirm=421*;mGluR4 antag=208

Compound activity deposited in PubChem BioAssay by several laboratories.
